Data: ChEMBL document CHEMBL2439948, “Discovery of DF-461, a Potent Squalene Synthase Inhibitor” (ACS Med Chem Lett, 2013)
The source made the active and inactive calls. The rule behind the calls is not given here.

Experiments:
Squalene synthase = biological target: T1, Squalene synthase (Rattus norvegicus, UniProt Q02769); assay: Inhibition of rat hepatic microsomal squalene synthase using [3H]FPP as substrate after by scintillation spectrophotometry
T1 sequence (Q02769 whole entry): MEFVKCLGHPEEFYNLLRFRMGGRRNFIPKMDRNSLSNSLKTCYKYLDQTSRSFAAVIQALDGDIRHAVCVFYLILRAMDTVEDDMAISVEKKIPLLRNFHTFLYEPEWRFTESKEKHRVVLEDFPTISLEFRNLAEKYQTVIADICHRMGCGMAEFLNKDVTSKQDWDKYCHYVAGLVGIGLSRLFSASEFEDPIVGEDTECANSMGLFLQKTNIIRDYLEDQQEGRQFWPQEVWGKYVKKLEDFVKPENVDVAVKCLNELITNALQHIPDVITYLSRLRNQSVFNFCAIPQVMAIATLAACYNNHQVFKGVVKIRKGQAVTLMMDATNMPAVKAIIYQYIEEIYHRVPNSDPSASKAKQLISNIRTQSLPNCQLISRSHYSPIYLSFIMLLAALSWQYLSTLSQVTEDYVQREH

Hepatocyte = assay: Inhibition of cholesterol synthesis in rat hepatocytes assessed as formation of cholesterol using [14C]mevalonolactone as substrate after 1 hr by liquid scintillation counting; type: functional, cell-based
Rattus norvegicus [1] = assay: Inhibition of cholesterol synthesis in Wistar rat at 1 mg/kg, po administered as single dose prior to [14C]mevalonolactone injection measured after 1 hr by liquid scintillation counting; type: functional
Outline: (§1)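 Rats given a single oral dose of 1 mg/kg; hepatic cholesterol synthesis inhibition (%) determined at 1, 4 and 7 h after dosing.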

Rattus norvegicus [2] = assay: Inhibition of cholesterol synthesis in Wistar rat at 1 mg/kg, po administered as single dose prior to [14C]mevalonolactone injection measured after 4 hrs by liquid scintillation counting; type: functional; outline: as §1
Rattus norvegicus [3] = assay: Inhibition of cholesterol synthesis in Wistar rat at 1 mg/kg, po administered as single dose prior to [14C]mevalonolactone injection measured after 7 hrs by liquid scintillation counting; type: functional; outline: as §1
Rattus norvegicus [4] = assay: Inhibition of cholesterol synthesis in po dosed Wistar rat administered as single dose prior to [14C]mevalonolactone injection measured after 7 hrs by liquid scintillation counting; type: functional
marmosets [5] = assay: Reduction in total cholesterol level in marmosets at 30 mg/kg/day, po for 7 days; type: functional, Callitrichinae sp.; set-up: scale not given: the % may be the effect or the level left
Outline: (§2)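 Marmosets dosed orally at 30 mg/kg/day for 7 days. Plasma total, non-HDL and HDL cholesterol and triglyceride reported as mean percentage change from each animal's initial values (n = 7, 8). Significance was tested against initial values.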

marmosets [6] = assay: Reduction in triglyceride level in marmosets at 30 mg/kg/day, po for 7 days; type: functional, Callitrichinae sp.; set-up: scale not given: the % may be the effect or the level left; outline: as §2
marmosets [7] = assay: Reduction in non-HDL cholesterol level in marmosets at 30 mg/kg/day, po for 7 days; type: functional, Callitrichinae sp.; set-up: scale not given: the % may be the effect or the level left; outline: as §2
marmosets [8] = assay: Reduction in HDL cholesterol level in marmosets at 30 mg/kg/day, po for 7 days; type: functional, Callitrichinae sp.; set-up: scale not given: the % may be the effect or the level left; outline: as §2
Rattus norvegicus [9] = assay: Drug uptake in rats liver assessed per gram of tissue at 3 mg/kg, po administered as single dose measured at 1 hr
Rattus norvegicus [10] = assay: Partition co-efficient, Kp in rats liver assessed per gram of tissue at 3 mg/kg, po administered as single dose measured at 1 hr
Rattus norvegicus [11] = assay: Inhibition of cholesterol synthesis in Wistar rat at 3 mg/kg, po in presence of [14C]acetic acid; type: functional, organism-based; set-up: dose 3 mg/kg
Outline: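 Rats given a single 3 mg/kg oral dose; hepatic cholesterol synthesis inhibition expressed as % at 1 h post-dose.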

Rattus norvegicus [12] = assay: Inhibition of cholesterol synthesis in Wistar rat at 3 mg/kg, po administered as single dose prior to [14C]mevalonolactone injection measured after 1 hr by liquid scintillation counting
[13] = Lipophilicity, log D of the compound at pH 7.4; type: physicochemical; settings: buffer

Row | SMILES | IC50 (Squalene synthase) | concentration at 1 h (Rattus norvegicus [9]) | Kp at 1 h (Rattus norvegicus [10]) | logD [13] | IC50 (Hepatocyte) | inhibition in vivo at 1 mg/kg (Rattus norvegicus [1]) | inhibition in vivo at 1 mg/kg (Rattus norvegicus [2]) | inhibition in vivo at 1 mg/kg (Rattus norvegicus [3]) | ED50 (Rattus norvegicus [4]) | Activity (marmosets [5]) | Activity (marmosets [6]) | Activity (marmosets [7]) | Activity (marmosets [8]) | inhibition (Rattus norvegicus [11]) | inhibition in vivo at 3 mg/kg (Rattus norvegicus [12])
1 | COc1cccc([C@H]2O[C@H](CC(=O)O)c3nnc(C(F)(F)F)n3-c3ccc(Cl)cc32)c1OC(F)(F)F | 0.7 nM |  |  |  | 28 nM | 77% | 67% | 48% |  |  |  |  |  |  | 
2 | COc1cccc([C@H]2O[C@H](CC(=O)N3CCC(CC(=O)O)CC3)C(=O)N(CC(C)(C)COC(C)=O)c3ccc(Cl)cc32)c1OC [LAPAQUISTAT ACETATE] |  |  |  |  |  |  |  |  | 3.8 mg/kg | 17% | 25% | 19% | 10% |  | 
3 | COc1cccc([C@H]2O[C@H](CCn3cc(C(=O)O)cn3)c3nnc(C)n3-c3ccc(Cl)cc32)c1OC (relative stereo) | 36 nM |  |  | -0.4 | 290 nM |  |  |  |  |  |  |  |  |  | 30%
4 | COc1cccc([C@H]2O[C@H](CCn3cc(C(=O)O)cn3)c3nnc(C(F)(F)F)n3-c3ccc(Cl)cc32)c1OC (relative stereo) | 3.2 nM |  |  | 0.83 | 130 nM |  |  |  |  |  |  |  |  |  | 71%
5 | COc1cccc([C@H]2O[C@H](CCn3cc(C(=O)O)cn3)c3nnc(C(C)C)n3-c3ccc(Cl)cc32)c1OC (relative stereo) | 11 nM |  |  | 0.37 | 91 nM |  |  |  |  |  |  |  |  |  | 15%
6 | CC(C)c1c(C(=O)Nc2ccccc2)c(-c2ccccc2)c(-c2ccc(F)cc2)n1CC[C@@H](O)C[C@@H](O)CC(=O)O |  |  |  |  |  |  |  |  |  |  |  |  |  | Active | 

Continued, in another order:

Row | IC50 (Squalene synthase) | concentration at 1 h (Rattus norvegicus [9]) | Kp at 1 h (Rattus norvegicus [10]) | logD [13] | SMILES | IC50 (Hepatocyte) | inhibition in vivo at 1 mg/kg (Rattus norvegicus [1]) | inhibition in vivo at 1 mg/kg (Rattus norvegicus [2]) | inhibition in vivo at 1 mg/kg (Rattus norvegicus [3]) | ED50 (Rattus norvegicus [4]) | Activity (marmosets [5]) | Activity (marmosets [6]) | Activity (marmosets [7]) | Activity (marmosets [8]) | inhibition (Rattus norvegicus [11]) | inhibition in vivo at 3 mg/kg (Rattus norvegicus [12])
7 | 1.6 nM | 1040 ng/g | 66 |  | COc1cccc([C@H]2O[C@H](CC(=O)O)c3nnc(C(F)(F)F)n3-c3ccc(Cl)cc32)c1OC | 38 nM | 88% | 78% | 45% |  | 29% | 29% | 44% | 3% |  | 
8 | 0.85 nM |  |  |  | COc1cccc([C@H]2O[C@H](CC(=O)O)c3nnc(C(F)(F)F)n3-c3ccc(Cl)cc32)c1C | 46 nM | 87% | 69% | 45% |  | 32% | 34% | 42% | 8% |  | 
9 | 1.1 nM |  |  |  | COc1cccc([C@H]2O[C@H](CC(=O)O)c3nnc(C(F)(F)F)n3-c3ccc(Cl)cc32)c1Cl | 19 nM | 93% | 77% | 55% | 0.11 mg/kg | 39% | 24% | 53% | 16% | Active | 
10 | 6 nM |  |  |  | COc1cccc([C@H]2O[C@H](CCn3cc(C(=O)O)cn3)c3nnc(CF)n3-c3ccc(Cl)cc32)c1OC (relative stereo) | 77 nM |  |  |  |  |  |  |  |  |  | 48%
11 | 0.36 nM |  |  |  | CCc1c(OC)cccc1[C@H]1O[C@H](CC(=O)O)c2nnc(C(F)(F)F)n2-c2ccc(Cl)cc21 | 18 nM | 76% | 57% | 21% |  |  |  |  |  |  | 
